Measured values as given in ChEMBL document CHEMBL3588823, “Design, synthesis and biological evaluation of novel 5-oxo-2-thioxoimidazolidine derivatives as potent androgen receptor antagonists” (Eur J Med Chem, 2015).

Legend:
LNCaP = assay: Antiproliferative activity against human LNCAP cells after 3 days; format: functional, cell-based; details: Homo sapiens, LNCaP, 72 h; read-out: IC50
In short: (§1)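 LNCaP cells seeded at 10,000 per well in RPMI 1640 with 10% charcoal-stripped serum and 1% AAS, then held 3 days at 37 °C. Medium was then replaced with serial compound dilutions, either without DHT (agonism mode) or with DHT (antagonism mode).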

Androgen receptor [1] = target: T1, Androgen receptor (Homo sapiens, UniProt P10275); assay: Antagonist activity at androgen receptor (unknown origin)
T1 sequence (P10275 whole entry): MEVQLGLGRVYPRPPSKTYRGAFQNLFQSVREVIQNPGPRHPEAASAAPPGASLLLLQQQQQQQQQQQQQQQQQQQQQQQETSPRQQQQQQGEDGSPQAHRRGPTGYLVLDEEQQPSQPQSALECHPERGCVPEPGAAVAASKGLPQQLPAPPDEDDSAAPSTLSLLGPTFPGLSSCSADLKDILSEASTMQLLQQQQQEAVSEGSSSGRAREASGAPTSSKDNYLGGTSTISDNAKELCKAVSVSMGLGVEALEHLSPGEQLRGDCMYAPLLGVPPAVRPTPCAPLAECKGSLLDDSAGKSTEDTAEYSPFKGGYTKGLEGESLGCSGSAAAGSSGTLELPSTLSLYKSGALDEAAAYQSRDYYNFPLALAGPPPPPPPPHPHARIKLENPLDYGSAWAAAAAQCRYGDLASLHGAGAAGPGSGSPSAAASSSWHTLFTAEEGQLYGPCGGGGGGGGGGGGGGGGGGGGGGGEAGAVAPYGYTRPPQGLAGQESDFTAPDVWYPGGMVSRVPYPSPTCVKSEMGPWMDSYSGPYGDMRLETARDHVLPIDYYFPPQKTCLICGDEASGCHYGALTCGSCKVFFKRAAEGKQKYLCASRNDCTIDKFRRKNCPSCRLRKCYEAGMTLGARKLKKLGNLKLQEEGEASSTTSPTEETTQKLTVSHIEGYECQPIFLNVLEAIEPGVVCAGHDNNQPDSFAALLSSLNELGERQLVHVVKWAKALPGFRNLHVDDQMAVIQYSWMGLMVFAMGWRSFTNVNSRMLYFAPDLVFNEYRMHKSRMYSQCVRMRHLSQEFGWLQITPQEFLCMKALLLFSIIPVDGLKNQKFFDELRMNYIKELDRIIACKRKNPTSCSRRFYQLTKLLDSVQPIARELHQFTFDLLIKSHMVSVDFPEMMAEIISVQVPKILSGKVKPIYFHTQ

Rattus norvegicus [2] = assay: Half life in rat at 5 mg/kg, po; format: ADME, organism-based; details: in vivo
In short: (§2)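 Rats (n = 3) were given a single 5 mg/kg oral dose in 0.5% HPMC. Blood was taken into EDTA tubes at 15 and 30 min and 1, 2, 4, 8 and 24 h. Plasma was obtained by centrifugation and proteins were precipitated with acetonitrile. Bioavailability was calculated against a 1 mg/kg iv dose.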

[3] = (§3) Half life in rat at 1 mg/kg, iv; format: ADME, organism-based; details: in vivo
In short: (§4)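 Rats (n = 3) were given a single 1 mg/kg iv dose in 20% hydroxypropyl-β-cyclodextrin. Blood was taken into EDTA tubes at 5, 15 and 30 min and 1, 2, 4, 8 and 24 h. Plasma was obtained by centrifugation and proteins were precipitated with acetonitrile before analysis.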

[4] = (§5) Tmax in rat at 5 mg/kg, po; format: ADME, organism-based; details: in vivo; in short: as §2
[5] = Tmax in rat at 1 mg/kg, iv; format: ADME, organism-based; details: in vivo; in short: as §4
[6] = (§6) Cmax in rat at 5 mg/kg, po; format: ADME, organism-based; parameters: dose 5 mg/kg, route oral; details: in vivo; in short: as §2
[7] = (§7) Cmax in rat at 1 mg/kg, iv; format: ADME, organism-based; parameters: dose 1 mg/kg, route intravenous; details: in vivo; in short: as §4
[8] = AUC (0 to time) in rat at 5 mg/kg, po; format: ADME, organism-based; details: in vivo
In short: (§8)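 Rats (n = 3) received a single 5 mg/kg oral dose in 0.5% HPMC. EDTA blood samples were taken at 15 and 30 min and at 1, 2, 4, 8 and 24 h. Plasma was obtained by centrifugation, mixed with acetonitrile:H2O (1:1 v/v) and precipitated with acetonitrile.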

[9] = AUC (0 to time) in rat at 1 mg/kg, iv; format: ADME, organism-based; details: in vivo
In short: (§9)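 Rats (n = 3) given a single 1 mg/kg iv dose in 20% HP-b-CD. Blood was drawn into EDTA tubes at 5, 15 and 30 min and at 1, 2, 4, 8 and 24 h. Plasma was separated by centrifugation, mixed with acetonitrile:H2O (1:1 v/v) and protein-precipitated with acetonitrile.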

[10] = (§10) AUC (0 to infinity) in rat at 5 mg/kg, po; format: ADME, organism-based; parameters: dose 5 mg/kg, route oral, time infinity; details: in vivo; in short: as §8
[11] = AUC (0 to infinity) in rat at 1 mg/kg, iv; format: ADME, organism-based; parameters: dose 1 mg/kg, route intravenous, time infinity; details: in vivo; in short: as §9
Rattus norvegicus [12] = assay: Volume of distribution in rat at 5 mg/kg, po; format: ADME, organism-based; details: in vivo; in short: as §2
[13] = Volume of distribution in rat at 1 mg/kg, iv; format: ADME, organism-based; details: in vivo; in short: as §4
Rattus norvegicus [14] = assay: Clearance in rat at 5 mg/kg, po; format: ADME, organism-based; details: in vivo; in short: as §2
[15] = Clearance in rat at 1 mg/kg, iv; format: ADME, organism-based; details: in vivo; in short: as §4
[16] = MRT (last) in rat at 5 mg/kg, po; format: ADME, organism-based; details: in vivo; in short: as §2
[17] = MRT (last) in rat at 1 mg/kg, iv; format: ADME, organism-based; details: in vivo; in short: as §4
[18] = MRT (INF) in rat at 5 mg/kg, po; format: ADME, organism-based; details: in vivo; in short: as §2
[19] = (§11) MRT (INF) in rat at 1 mg/kg, iv; format: ADME, organism-based; details: in vivo; in short: as §4
Rattus norvegicus [20] = assay: Volume of distribution at steady state in rat at 5 mg/kg, po; format: ADME, organism-based; details: in vivo; in short: as §2
[21] = Volume of distribution at steady state in rat at 1 mg/kg, iv; format: ADME, organism-based; details: in vivo, read-out: Vdss; in short: as §4
[22] = Oral bioavailability in rat at 5 mg/kg; format: ADME, organism-based; details: in vivo; in short: as §2
Androgen receptor [23] = target: T1, Androgen receptor; assay: Partial agonist activity at androgen receptor (unknown origin); in short: as §1
Rattus norvegicus [24] = assay: as §3; format: ADME, organism-based; details: in vivo; in short: as §4
Rattus norvegicus [25] = assay: as §5; format: ADME, organism-based; details: in vivo; in short: as §2
Rattus norvegicus [26] = assay: as §6; format: ADME, organism-based; parameters: dose 5 mg/kg, route oral; details: in vivo; in short: as §2
Rattus norvegicus [27] = assay: as §7; format: ADME, organism-based; parameters: dose 1 mg/kg, route intravenous; details: in vivo; in short: as §4
Rattus norvegicus [28] = assay: as §10; format: ADME, organism-based; parameters: dose 5 mg/kg, route oral, time infinity; details: in vivo; in short: as §8
Rattus norvegicus [29] = assay: as §11; format: ADME, organism-based; details: in vivo; in short: as §4

CNC(=O)c1ccc(N2C(=S)N(c3ccc(C#N)c(C(F)(F)F)c3)C(=O)[C@@]23CCOC3)cc1F
IC50 (LNCaP): 2000 nM | Ki (Androgen receptor [1]): 215 nM

CNC(=O)c1ccc(N2C(=S)N(c3ccc(C#N)c(C(F)(F)F)c3)C(=O)C2(C)C)cc1F [ENZALUTAMIDE]
IC50 (LNCaP): 127 nM

CNC(=O)c1ccc(N2C(=S)N(c3ccc(C#N)c(C(F)(F)F)c3)C(=O)[C@@]2(C)COC)cc1F
IC50 (LNCaP): 185 nM | Ki (Androgen receptor [1]): 40.6 nM

N#Cc1ccc(N2C(=O)[C@]3(CCOC3)N(c3ccc(C(N)=O)c(F)c3)C2=S)cc1C(F)(F)F
IC50 (LNCaP): 71.4 nM | Ki (Androgen receptor [1]): 14.1 nM | t1/2 (Rattus norvegicus [2]): 1.8 h | half-life [3]: 1.5 h | Tmax [4]: 2 h | Tmax [5]: 4.98 min | Cmax [6]: 261 ng/mL | Cmax [7]: 185 ng/mL | AUC [8]: 1280 ng·h/mL | AUC [9]: 295 ng·h/mL | AUC(0-inf) [10]: 1390 ng·h/mL | AUC(0-inf) [11]: 303 ng·h/mL | Vd (Rattus norvegicus [12]): 9.4 L/kg | Vd [13]: 7 L/kg | CL (Rattus norvegicus [14]): 60 mL/min/kg | clearance [15]: 55 mL/min/kg | MRT last [16]: 3.1 h | MRT last [17]: 1.6 h | MRT inf [18]: 3.7 h | MRT inf [19]: 1.8 h | Vdss (Rattus norvegicus [20]): 22.3 L/kg | Vd [21]: 6.1 L/kg | bioavailability [22]: 87%

CC(O)(CS(=O)(=O)c1ccc(F)cc1)C(=O)Nc1ccc(C#N)c(C(F)(F)F)c1 (stereo unspecified) [BICALUTAMIDE]
IC50 (LNCaP): 733 nM

CCOC(=O)CC1(C)C(=O)N(c2ccc(C#N)c(C(F)(F)F)c2)C(=S)N1c1ccc(C(=O)NC)c(F)c1 (racemic)
IC50 (LNCaP): 1380 nM | Ki (Androgen receptor [1]): 236 nM

CNC(=O)c1ccc(N2C(=S)N(c3ccc(C#N)c(C(F)(F)F)c3)C(=O)C2(C)CO)cc1F (stereo unspecified)
IC50 (LNCaP): 212 nM | Ki (Androgen receptor [23]): 43.3 nM

CNC(=O)c1ccc(N2C(=S)N(c3ccc(C#N)c(C(F)(F)F)c3)C(=O)[C@]23CCOC3)cc1F
IC50 (LNCaP): 79.2 nM | Ki (Androgen receptor [1]): 18.4 nM | t1/2 (Rattus norvegicus [2]): 5.2 h | t1/2 (Rattus norvegicus [24]): 4.1 h | Tmax (Rattus norvegicus [25]): 2 h | Tmax [5]: 4.98 min | Cmax (Rattus norvegicus [26]): 1062 ng/mL | Cmax (Rattus norvegicus [27]): 531 ng/mL | AUC [8]: 13000 ng·h/mL | AUC [9]: 2570 ng·h/mL | AUC (Rattus norvegicus [28]): 13105 ng·h/mL | AUC(0-inf) [11]: 2620 ng·h/mL | Vd [13]: 2.3 L/kg | clearance [15]: 6.67 mL/min/kg | MRT last [16]: 6.9 h | MRT last [17]: 4.8 h | MRT inf [18]: 7.2 h | MRT (Rattus norvegicus [29]): 5.3 h | bioavailability [22]: 100%

CNC(=O)c1ccc(N2C(=S)N(c3ccc(C#N)c(C(F)(F)F)c3)C(=O)[C@H]2C)cc1F
IC50 (LNCaP): 1510 nM | Ki (Androgen receptor [23]): 482 nM

CNC(=O)c1ccc(NC(=S)Nc2ccc(C#N)c(C(F)(F)F)c2)cc1F
IC50 (LNCaP): > 10000 nM

CNC(=O)c1ccc(N2C(=S)N(c3ccc(C#N)c(C(F)(F)F)c3)C(=O)C2(C)COCc2ccccc2)cc1F (racemic)
IC50 (LNCaP): 2300 nM | Ki (Androgen receptor [1]): 514 nM

CNC(=O)c1ccc(N2C(=S)N(c3ccc(C#N)c(C(F)(F)F)c3)C(=O)C2(C)COC)cc1F (racemic)
IC50 (LNCaP): 344 nM | Ki (Androgen receptor [1]): 68 nM

CNC(=O)c1ccc(N2C(=S)N(c3ccc(C#N)c(C(F)(F)F)c3)C(=O)C23CCOCC3)cc1F
IC50 (LNCaP): 540 nM | Ki (Androgen receptor [1]): 126 nM
